According to ChEMBL document CHEMBL1144069, “Cytotoxic activities of hypocretenolides from Leontodon hispidus” (J Nat Prod, 1999):
The source made the active and inactive calls. No cut-off for these calls is given here.

What was measured:
[1] = Cytotoxicity against human GTB cells after 5 hrs by MTT assay; type: functional, cell-based
Summary of the method: (§1)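 Leukemic cells at 0.5 × 10^6 cells/mL in RPMI were exposed to 0.01–2.00 µM compound (0.1% final DMSO) at 37 °C and 5% CO2. Viability was measured as MTT formazan, dissolved in DMSO and read at 550 and 630 nm. Three wells per point, on three separate days (n = 9). IC50 was taken graphically from per-experiment dose curves.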

HL-60 = test: Cytotoxicity against human HL-60 cells after 5 hrs by MTT assay; type: functional, cell-based; conditions: HL-60, 5 h; summary of the method: as §1
A-431 [2] = test: Cytotoxicity against human A431 cells after 24 hrs by [3H]thymidine incorporation assay; type: functional, cell-based
Summary of the method: (§2)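 Adherent tumor cells (100 µL at 1 × 10^6 cells/mL) were overlaid with 100 µL of medium containing compound in the 0.25–4.00 µM range (0.1% final DMSO). The medium control had no compound. Cells were incubated for 24, 48 or 72 h at 37 °C and 5% CO2, then pulsed 24 h with 3H-thymidine. They were harvested onto glass filters and counted by liquid scintillation. Three wells per point, on three separate days (n = 9). IC50 was taken graphically.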

A-431 [3] = test: Cytotoxicity against human A431 cells after 48 hrs by [3H]thymidine incorporation assay; type: functional, cell-based; summary of the method: as §2
A-431 [4] = test: Cytotoxicity against human A431 cells after 72 hrs by [3H]thymidine incorporation assay; type: functional, cell-based; summary of the method: as §2
HEp-2 [5] = test: Cytotoxicity against human HEP2 cells after 24 hrs by [3H]thymidine incorporation assay; type: functional, cell-based; summary of the method: as §2
HEp-2 [6] = test: Cytotoxicity against human HEP2 cells after 48 hrs by [3H]thymidine incorporation assay; type: functional, cell-based; summary of the method: as §2
HEp-2 [7] = test: Cytotoxicity against human HEP2 cells after 72 hrs by [3H]thymidine incorporation assay; type: functional, cell-based; summary of the method: as §2
MCF7 [8] = test: Cytotoxicity against human MCF7 cells after 24 hrs by [3H]thymidine incorporation assay; type: functional, cell-based; summary of the method: as §2
MCF7 [9] = test: Cytotoxicity against human MCF7 cells after 48 hrs by [3H]thymidine incorporation assay; type: functional, cell-based; summary of the method: as §2
MCF7 [10] = test: Cytotoxicity against human MCF7 cells after 72 hrs by [3H]thymidine incorporation assay; type: functional, cell-based; summary of the method: as §2
OVCAR-3 [11] = test: Cytotoxicity against human OVCAR-3 cells after 24 hrs by [3H]thymidine incorporation assay; type: functional, cell-based; summary of the method: as §2
OVCAR-3 [12] = test: Cytotoxicity against human OVCAR-3 cells after 48 hrs by [3H]thymidine incorporation assay; type: functional, cell-based; summary of the method: as §2
OVCAR-3 [13] = test: Cytotoxicity against human OVCAR-3 cells after 72 hrs by [3H]thymidine incorporation assay; type: functional, cell-based; summary of the method: as §2
[14] = Cytotoxicity against human SK MEL28 cells after 24 hrs by [3H]thymidine incorporation assay; type: functional, cell-based; conditions: SK-MEL-28; summary of the method: as §2
[15] = Cytotoxicity against human SK MEL28 cells after 48 hrs by [3H]thymidine incorporation assay; type: functional, cell-based; conditions: SK-MEL-28; summary of the method: as §2
[16] = Cytotoxicity against human SK MEL28 cells after 72 hrs by [3H]thymidine incorporation assay; type: functional, cell-based; conditions: SK-MEL-28; summary of the method: as §2
[17] = Cytotoxicity against human SK37 cells after 24 hrs by [3H]thymidine incorporation assay; type: functional, cell-based; summary of the method: as §2
[18] = Cytotoxicity against human SK37 cells after 48 hrs by [3H]thymidine incorporation assay; type: functional, cell-based; summary of the method: as §2
[19] = Cytotoxicity against human SK37 cells after 72 hrs by [3H]thymidine incorporation assay; type: functional, cell-based; summary of the method: as §2
SW872 [20] = test: Cytotoxicity against human SW872 cells after 24 hrs by [3H]thymidine incorporation assay; type: functional, cell-based; summary of the method: as §2
SW872 [21] = test: Cytotoxicity against human SW872 cells after 48 hrs by [3H]thymidine incorporation assay; type: functional, cell-based; summary of the method: as §2
SW872 [22] = test: Cytotoxicity against human SW872 cells after 72 hrs by [3H]thymidine incorporation assay; type: functional, cell-based
Summary of the method: (§3)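 Adherent tumour cells at 1 × 10^6 cells/mL (100 µL per well) overlaid with an equal volume of medium carrying test substance across 0.25–4.00 µM. Medium-only controls. Incubated 24, 48 or 72 h at 37 °C, 5% CO2, then pulsed 24 h with 3H-thymidine and harvested onto glass filters for scintillation counting. Final DMSO 0.1%. Triplicate wells, three days (n = 9). IC50 read graphically from each experiment's dose curve.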

ZR-75-1 [23] = test: Cytotoxicity against human ZR-75-1 cells after 24 hrs by [3H]thymidine incorporation assay; type: functional, cell-based; summary of the method: as §3
ZR-75-1 [24] = test: Cytotoxicity against human ZR-75-1 cells after 48 hrs by [3H]thymidine incorporation assay; type: functional, cell-based; summary of the method: as §3
ZR-75-1 [25] = test: Cytotoxicity against human ZR-75-1 cells after 72 hrs by [3H]thymidine incorporation assay; type: functional, cell-based; summary of the method: as §3
CD34+ cell [26] = test: Antiproliferative activity against CSF and human recombinant erythropoietin-induced human CD34+ cells proliferation assessed as inhibition of BFU-erythroid formation at 1 uM after 12 days by clonogenic assay; type: functional, cell-based
Summary of the method: (§4)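 Human CD34+ cells were immunomagnetically selected from mononuclear cells, with purity checked by FACS. They were plated at 2 × 10^3 cells/dish in Iscove's 0.8% methylcellulose with 30% FCS. Stimulation used 3 U/mL rhEPO plus 10% agar-stimulated leukocyte-conditioned medium. Final concentrations were 0.25–2.00 µM. Dishes were run in duplicate and repeated once (n = 4). CFU-E and mature BFU-E were scored at 12 days; primitive BFU-E and CFU-GM (>50 cells) at 18 days. IC50 was read graphically.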

CD34+ cell [27] = test: Antiproliferative activity against CSF and human recombinant erythropoietin-induced human CD34+ cells proliferation assessed as inhibition of CFU-erythroid formation at 1 uM after 12 days by clonogenic assay; type: functional, cell-based; summary of the method: as §4
[28] = Antiproliferative activity against CSF and human recombinant erythropoietin-induced human CD34+ cells proliferation assessed as inhibition of BFU-erythroid formation at 0.5 uM after 12 days by clonogenic assay; type: functional, CD34+ cell; set-up: scale not given: the % may be the effect or the level left; summary of the method: as §4
[29] = Antiproliferative activity against CSF and human recombinant erythropoietin-induced human CD34+ cells proliferation assessed as inhibition of CFU-erythroid formation at 0.5 uM after 12 days by clonogenic assay; type: functional, CD34+ cell; set-up: scale not given: the % may be the effect or the level left; summary of the method: as §4
CD34+ cell [30] = test: Antiproliferative activity against CSF and human recombinant erythropoietin-induced human CD34+ cells proliferation assessed as inhibition of BFU-erythroid formation after 12 days by clonogenic assay; type: functional, cell-based; summary of the method: as §4
[31] = (§5) Antiproliferative activity against CSF and human recombinant erythropoietin-induced human CD34+ cells proliferation assessed as inhibition of CFU-erythroid formation after 12 days by clonogenic assay; type: functional, CD34+ cell; summary of the method: as §4
CD34+ cell [32] = test: as §5; type: functional; summary of the method: as §4
CD34+ cell [33] = test: Antiproliferative activity against CSF and human recombinant erythropoietin-induced human CD34+ cells proliferation assessed as inhibition of CFU-GM formation after 18 days by clonogenic assay
[34] = Antiproliferative activity against CSF and human recombinant erythropoietin-induced human CD34+ cells proliferation assessed as inhibition of CFU-GM formation at 0.5 uM after 18 days by clonogenic assay; set-up: scale not given: the % may be the effect or the level left

Row | SMILES | IC50 [1] [nM] | IC50 (HL-60) [nM] | IC50 (A-431 [2]) [nM] | IC50 (A-431 [3]) [nM] | IC50 (A-431 [4]) [nM] | IC50 (HEp-2 [5]) [nM] | IC50 (HEp-2 [6]) [nM] | IC50 (HEp-2 [7]) [nM] | IC50 (MCF7 [8]) [nM] | IC50 (MCF7 [9]) [nM] | IC50 (MCF7 [10]) [nM] | IC50 (OVCAR-3 [11]) [nM] | IC50 (OVCAR-3 [12]) [nM] | IC50 (OVCAR-3 [13]) [nM] | IC50 [14] [nM] | IC50 [15] [nM] | IC50 [16] [nM] | IC50 [17] [nM] | IC50 [18] [nM] | IC50 [19] [nM] | further results
1 | C=C(C(=O)O[C@@H]1[C@@H](O)[C@H](O)[C@@H](OCC2=C3C(=O)C=C(C)[C@@]34C[C@@H](CC2)C(=C)C(=O)O4)O[C@H]1CO)[C@@H]1CCC(CO)=C2C(=O)C=C(C)[C@@]2(O)C1 | 70 | 100 | 700 | 700 | 500 | 800 | 700 | 600 | 500 | 300 | 400 | 900 | 1000 | 1000 | 1300 | 900 | 400 | 1300 | 900 | 700 | IC50 (SW872 [20]): 1500 nM; IC50 (SW872 [21]): 1400 nM; IC50 (SW872 [22]): 1400 nM; IC50 (ZR-75-1 [23]): 300 nM; IC50 (ZR-75-1 [24]): 300 nM; IC50 (ZR-75-1 [25]): 500 nM; Activity (CD34+ cell [26]): Active; Activity (CD34+ cell [27]): Active; Activity [28]: 60%; Activity [29]: 60%; Activity (CD34+ cell [30]): Dose-dependent effect; IC100 [31]: 2 µM; Activity (CD34+ cell [32]): Dose-dependent effect; Activity (CD34+ cell [33]): Dose-dependent effect; Activity [34]: 60%
2 | C=C1C(=O)O[C@@H]2C[C@@H](C)[C@@H]3C=CC(=O)[C@@]3(C)[C@@H](O)[C@H]12 [HELENALIN] | 270 | 320 | 900 | 900 | 800 | 900 | 900 | 800 | 800 | 500 | 700 | 1400 | 1600 | 1700 | 1300 | 900 | 500 | 1300 | 1200 | 700 | IC50 (SW872 [20]): 1400 nM; IC50 (SW872 [21]): 1200 nM; IC50 (SW872 [22]): 1200 nM; IC50 (ZR-75-1 [23]): 700 nM; IC50 (ZR-75-1 [24]): 800 nM; IC50 (ZR-75-1 [25]): 1100 nM
